Assay results pooled from the literature.
Target: Tyrosine-protein kinase HCK (HCK, Homo sapiens, UniProt P08631)

SMILES	read-out	method	concentration	remaining binding [%]
CCN1CCN(Cc2ccc(C(=O)Nc3ccc(C)c(Oc4ccc5c(c4)CC(=O)N5)c3)cc2C(F)(F)F)CC1	binding	competition with immobilised ligand	1 µM	80
FC(F)(F)Oc1cccc(-c2cnc3ccc(-c4ccncc4)nn23)c1	cell-free assay	competition with immobilised ligand	5 µM	71
F[C@@H]1CCN(c2nccc(-c3cnn4ncccc34)n2)C1	binding	–	1 µM	78
CCOCCn1cc(C(=O)Nc2ccc(-n3nc(-c4cccnc4)cc3C(F)(F)F)cn2)ccc1=O	cell-free assay	competition with immobilised ligand	1 µM	93
CN(C)c1nccc(-c2cnc3ncccn23)n1	binding	–	1 µM	100
O=C(NCc1ncc(C(F)(F)F)cc1Cl)c1ccc2c(c1)C1(CCS(=O)(=O)CC1)[C@@H](C1CC1)N2S(=O)(=O)c1ccc(F)cc1	cell-free assay	competition with immobilised ligand	1 µM	86
C=CC(=O)N1CCC(C(=O)NCC(=O)N2CCN(c3nc(-c4cnc(N)nc4C(F)F)nc(N4CCOCC4)n3)CC2)CC1	binding	competition with immobilised ligand	1 µM	86
O=C(NCCCN1CCOCC1)c1ccc(Nc2nccc(-c3cc4ccccc4s3)n2)cc1	binding	competition with immobilised ligand	1 µM	95
CC(C)CC(=O)N1CCc2nc(-c3ccc(Br)cc3)nc(N(C)Cc3ccccc3)c2C1	cell-free assay	competition with immobilised ligand	0.1 µM	94
C[C@H]1CCN(c2nccc(-c3cnn4ncccc34)n2)C1	binding	–	1 µM	95
O=C(NCCCN1CCOCC1)c1ccc(Nc2ncc(Cl)c(-c3ccc(Cl)s3)n2)cc1	binding	competition with immobilised ligand	1 µM	100
CN(C)c1nccc(-c2cnn3ncccc23)n1	binding	–	1 µM	100
O=C(Nc1cnc(Oc2ccc(F)cc2)nc1)N1CCc2ncccc2[C@@H]1c1ccc(F)cc1	cell-free assay	competition with immobilised ligand	1 µM	96
c1cncc(-c2cccc(Nc3nccc(NC4CCCCC4)n3)c2)c1	binding	competition with immobilised ligand	10 µM	3.1
CNC(=O)[C@@H]1CC[C@@H](n2c(-c3ccc4cnccc4c3)nc3ccc(C(=O)NCc4cccc(C(N)=O)c4)cc32)C1	binding	competition with immobilised ligand	1 µM	93
Cc1cnn2ncc(-c3ccnc(N(C)C)n3)c2c1	binding	–	1 µM	100
CN1CCN(c2cnc3c(C4CCN(C(=O)c5ccc(OC(F)(F)F)cc5N)CC4)ncnc3c2)CC1	cell-free assay	competition with immobilised ligand	1 µM	95
O=C(c1ccc(Nc2ncc(Cl)c(-c3cc4ccccc4s3)n2)cc1)N1CCC(N2CCCC2)CC1	binding	competition with immobilised ligand	1 µM	100
N[C@@H]1CCN(c2nccc(-c3cnn4ncccc34)n2)C1	binding	–	1 µM	100
CO[C@@H](C)c1c(Nc2ccc([C@H](N(C)C(=O)C3CCS(=O)(=O)CC3)C(F)(F)F)cc2)cnc2cc(Cl)nn12	cell-free assay	competition with immobilised ligand	1 µM	100
O=C(Nc1c[nH]nc1C(=O)NC1CCNCC1)c1cc(F)cc(F)c1	binding	competition with immobilised ligand	1 µM	100
